According to ChEMBL document CHEMBL3425511 (J Med Chem, 2015):
Calls of active or inactive are those of the source.

What was measured:
Rattus norvegicus [1] = test: Reversal of carrageenan-induced thermal hypersensitivity in po dosed Sprague-Dawley rat assessed as plasma concentration required to reach ED80 measured at 100 mins; type: functional
Method in brief: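 Rats dosed orally 100 min before radiant-heat testing. For CFA, plasma taken right after behavioural testing; for carrageenan, taken from a separate group dosed identically. Blood collected on lithium heparin and centrifuged, plasma stored at −80 °C. Plasma levels matching ED50 and ED80 (EC50/EC80) computed from the dose−response data.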

[2] = Half life in dog at 10 mg/kg, po; type: ADME, organism-based, Canis lupus familiaris; parameters: dose 10 mg/kg, route oral; conditions: in vivo
Method in brief: (§1)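 Oral dosing at 10 mg/kg as a solution of the sodium salt in 20% HPβCD, n = 4 animals per group.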

[3] = target: Transient receptor potential cation channel subfamily M member 8 (Homo sapiens) (UniProt Q7Z2W7); test: Effect on TRPM8 (unknown origin)
[4] = target: Voltage-gated inwardly rectifying potassium channel KCNH2 (Homo sapiens, UniProt Q12809); test: Displacement of [3H]-astemizole from recombinant human ERG at 10 uM
[5] = AUC in rat at 10 mg/kg, po; type: ADME, organism-based; parameters: dose 10 mg/kg, route oral; conditions: plasma; method in brief: as §1
[6] = Metabolic stability in rat liver microsomes assessed as compound remaining after 10 mins; type: ADME; conditions: liver microsomes, read-out: Stability
Method in brief: (§2)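 Compound incubated 10 min with liver microsomes of the stated species; amount of parent remaining reported as percent.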

Cytochrome P450 1A2 = target: T1, Cytochrome P450 1A2 (Homo sapiens, UniProt P05177); test: Inhibition of CYP1A2 in human liver microsomes; type: ADME
T1 sequence (P05177 whole entry): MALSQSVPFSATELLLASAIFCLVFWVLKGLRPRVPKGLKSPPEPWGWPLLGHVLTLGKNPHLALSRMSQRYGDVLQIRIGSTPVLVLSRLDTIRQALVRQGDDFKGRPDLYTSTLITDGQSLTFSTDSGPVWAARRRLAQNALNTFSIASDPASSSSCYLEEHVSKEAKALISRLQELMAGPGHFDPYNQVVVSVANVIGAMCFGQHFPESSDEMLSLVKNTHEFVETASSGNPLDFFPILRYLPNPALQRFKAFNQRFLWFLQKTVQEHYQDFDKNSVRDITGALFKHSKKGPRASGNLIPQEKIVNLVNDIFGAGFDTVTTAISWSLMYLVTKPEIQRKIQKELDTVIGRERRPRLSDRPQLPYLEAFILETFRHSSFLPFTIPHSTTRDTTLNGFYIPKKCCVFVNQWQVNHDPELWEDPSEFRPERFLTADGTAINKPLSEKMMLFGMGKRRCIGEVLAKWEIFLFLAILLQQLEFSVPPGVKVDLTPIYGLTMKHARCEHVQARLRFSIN

[7] = Cmax in rat at 10 mg/kg, po; type: ADME, organism-based; parameters: dose 10 mg/kg, route oral; conditions: in vivo; method in brief: as §1
[8] = Half life in mouse at 2 mg/kg, iv; type: ADME, organism-based; parameters: dose 2 mg/kg, route intravenous; conditions: in vivo
Method in brief: (§3)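 Intravenous dosing at 2 mg/kg as a solution of the sodium salt in 20% HPβCD, n = 4 animals per group.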

[9] = target: T2, Transient receptor potential cation channel subfamily V member 2 (Homo sapiens) (UniProt Q9Y5S1); test: Effect on TRPV2 (unknown origin)
T2 sequence (whole entry): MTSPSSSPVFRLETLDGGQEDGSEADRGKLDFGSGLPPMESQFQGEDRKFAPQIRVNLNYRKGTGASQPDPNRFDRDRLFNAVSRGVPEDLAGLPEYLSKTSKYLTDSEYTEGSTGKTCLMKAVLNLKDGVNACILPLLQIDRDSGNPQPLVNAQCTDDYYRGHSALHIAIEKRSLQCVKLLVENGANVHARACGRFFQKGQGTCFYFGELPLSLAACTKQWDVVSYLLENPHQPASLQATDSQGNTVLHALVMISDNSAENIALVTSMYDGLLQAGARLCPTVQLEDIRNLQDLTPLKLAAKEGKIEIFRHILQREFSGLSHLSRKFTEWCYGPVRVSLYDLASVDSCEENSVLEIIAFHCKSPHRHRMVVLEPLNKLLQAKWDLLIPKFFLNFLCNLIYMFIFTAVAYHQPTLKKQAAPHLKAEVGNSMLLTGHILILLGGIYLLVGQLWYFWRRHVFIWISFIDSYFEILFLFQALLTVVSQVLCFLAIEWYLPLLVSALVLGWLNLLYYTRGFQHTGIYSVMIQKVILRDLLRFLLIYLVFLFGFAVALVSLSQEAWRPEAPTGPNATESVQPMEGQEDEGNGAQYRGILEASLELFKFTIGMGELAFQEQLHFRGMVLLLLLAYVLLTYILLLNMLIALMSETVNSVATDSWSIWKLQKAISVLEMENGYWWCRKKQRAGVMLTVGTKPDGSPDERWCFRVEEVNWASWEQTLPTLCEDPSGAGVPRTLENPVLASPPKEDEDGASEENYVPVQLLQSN

Cytochrome P450 3A4 = Cytochrome P450 3A4 (Homo sapiens, UniProt P08684); test: Inhibition of CYP3A4 in human liver microsomes; type: ADME
[10] = Oral bioavailability in rat at 10 mg/kg; type: ADME, organism-based; conditions: in vivo; method in brief: as §1
Cytochrome P450 2D6 = Cytochrome P450 2D6 (Homo sapiens, UniProt P10635); test: Inhibition of CYP2D6 in human liver microsomes; type: ADME
[11] = Oral bioavailability in mouse at 10 mg/kg; type: ADME, organism-based; conditions: in vivo; method in brief: as §1
[12] = Half life in rat at 2 mg/kg, iv; type: ADME, organism-based; parameters: dose 2 mg/kg, route intravenous; conditions: in vivo; method in brief: as §3
[13] = Metabolic stability in dog liver microsomes assessed as compound remaining after 10 mins; type: ADME, Canis lupus familiaris; conditions: read-out: Stability; method in brief: as §2
Rattus norvegicus [14] = test: Reversal of complete freund's adjuvant-induced thermal hypersensitivity in Sprague-Dawley rat at 10 mg/kg, po measured after 30 to 180 mins; type: functional, organism-based; parameters: dose 10 mg/kg
[15] = target: Transient receptor potential cation channel subfamily V member 1 (Rattus norvegicus, UniProt O35433); test: Antagonist activity at recombinant rat TRPV1 expressed in HEK293 cells assessed as inhibition of capsaicin-induced Ca2+ influx preincubated for 5 mins followed by capsaicin challenge; type: cell-based
Method in brief: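 HEK293 stably expressing rat TRPV1, plated one day before on poly-D-lysine and loaded with Calcium 3 dye for 35 min at 37 °C, then 25 min at room temperature. Fluorescence Ca2+ read (FLIPR or FDSS) for 5 min with compound, then capsaicin to final 0.020−0.030 μM (~80% max response). Data normalised to 90/100 μM and 0.6 pM capsaicin.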

[16] = Cmax in dog at 10 mg/kg, po; type: ADME, organism-based, Canis lupus familiaris; parameters: dose 10 mg/kg, route oral; conditions: in vivo; method in brief: as §1
Rattus norvegicus [17] = test: Reversal of carrageenan-induced thermal hypersensitivity in po dosed Sprague-Dawley rat measured at 100 mins; type: functional
Method in brief: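 Male Sprague−Dawley rats (195−350 g), intraplantar CFA (100 μL, 1:1 CFA:saline) with testing 24 h later, or carrageenan-λ (200 μL, 10 mg/mL) with testing 3 h later. Radiant heat withdrawal latency, 10−15 s baseline, 20 s cutoff; rats with ≥25% latency drop kept. Oral dosing at 2.5 mL/kg. Percent reversal = (treatment − post)/(pre − post) × 100, scored blind.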

[18] = target: Transient receptor potential cation channel subfamily A member 1 (Homo sapiens) (UniProt O75762); test: Effect on TRPA1 (unknown origin)
[19] = Volume of distribution at steady state in dog at 2 mg/kg, iv; type: ADME, organism-based, Canis lupus familiaris; parameters: dose 2 mg/kg, route intravenous; conditions: in vivo, read-out: Vdss
Method in brief: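 Intravenous dosing at 2 mg/kg as a solution of the sodium salt in 20% HPβCD, n = 4 animals per group. Vss derived from the plasma pharmacokinetic profile.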

Chain of Cytochrome P450 3A4 (P08684 whole entry): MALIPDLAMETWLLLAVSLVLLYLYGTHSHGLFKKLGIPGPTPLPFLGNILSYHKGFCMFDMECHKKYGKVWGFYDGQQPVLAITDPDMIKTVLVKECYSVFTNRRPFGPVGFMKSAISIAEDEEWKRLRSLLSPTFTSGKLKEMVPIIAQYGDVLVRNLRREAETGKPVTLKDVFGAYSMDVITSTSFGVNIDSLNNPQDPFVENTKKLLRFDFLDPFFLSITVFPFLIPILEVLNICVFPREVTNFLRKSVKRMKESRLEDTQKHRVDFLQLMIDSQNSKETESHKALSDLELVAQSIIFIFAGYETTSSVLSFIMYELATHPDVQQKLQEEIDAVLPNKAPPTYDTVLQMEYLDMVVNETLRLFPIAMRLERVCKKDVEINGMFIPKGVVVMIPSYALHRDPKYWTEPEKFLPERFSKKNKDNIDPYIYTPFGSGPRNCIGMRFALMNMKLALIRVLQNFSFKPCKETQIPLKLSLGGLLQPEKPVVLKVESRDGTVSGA
Chain of Voltage-gated inwardly rectifying potassium channel KCNH2 (Q12809 whole entry): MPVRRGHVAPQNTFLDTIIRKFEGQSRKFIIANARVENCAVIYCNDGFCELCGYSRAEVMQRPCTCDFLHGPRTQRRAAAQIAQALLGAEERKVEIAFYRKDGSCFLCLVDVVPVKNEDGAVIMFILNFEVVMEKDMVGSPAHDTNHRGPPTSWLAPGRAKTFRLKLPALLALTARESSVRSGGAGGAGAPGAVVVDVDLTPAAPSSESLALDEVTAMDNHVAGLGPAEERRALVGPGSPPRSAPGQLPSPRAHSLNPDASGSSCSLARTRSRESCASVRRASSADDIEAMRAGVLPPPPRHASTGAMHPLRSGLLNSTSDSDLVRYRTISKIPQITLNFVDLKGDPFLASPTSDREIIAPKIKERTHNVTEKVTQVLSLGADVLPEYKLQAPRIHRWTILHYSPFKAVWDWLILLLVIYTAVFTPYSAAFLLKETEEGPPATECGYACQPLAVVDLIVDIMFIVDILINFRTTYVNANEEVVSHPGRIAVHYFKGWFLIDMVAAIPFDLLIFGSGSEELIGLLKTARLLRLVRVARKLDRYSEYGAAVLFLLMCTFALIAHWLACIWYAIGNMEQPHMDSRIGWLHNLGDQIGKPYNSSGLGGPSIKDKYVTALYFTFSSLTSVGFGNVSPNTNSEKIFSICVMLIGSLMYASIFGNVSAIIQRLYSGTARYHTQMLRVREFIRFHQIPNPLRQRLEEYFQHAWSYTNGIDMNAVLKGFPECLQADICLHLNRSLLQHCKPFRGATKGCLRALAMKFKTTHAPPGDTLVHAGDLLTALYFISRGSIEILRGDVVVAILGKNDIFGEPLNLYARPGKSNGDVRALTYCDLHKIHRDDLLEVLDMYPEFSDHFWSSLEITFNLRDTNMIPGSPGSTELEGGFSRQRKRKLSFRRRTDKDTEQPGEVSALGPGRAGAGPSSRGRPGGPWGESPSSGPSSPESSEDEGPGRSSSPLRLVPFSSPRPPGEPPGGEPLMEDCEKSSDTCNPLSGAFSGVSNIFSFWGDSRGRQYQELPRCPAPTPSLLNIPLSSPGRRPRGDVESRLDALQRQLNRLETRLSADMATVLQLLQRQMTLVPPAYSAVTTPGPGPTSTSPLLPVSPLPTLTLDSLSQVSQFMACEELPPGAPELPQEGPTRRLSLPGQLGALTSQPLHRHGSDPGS
Chain of Transient receptor potential cation channel subfamily A member 1 (Homo sapiens) (O75762 whole entry): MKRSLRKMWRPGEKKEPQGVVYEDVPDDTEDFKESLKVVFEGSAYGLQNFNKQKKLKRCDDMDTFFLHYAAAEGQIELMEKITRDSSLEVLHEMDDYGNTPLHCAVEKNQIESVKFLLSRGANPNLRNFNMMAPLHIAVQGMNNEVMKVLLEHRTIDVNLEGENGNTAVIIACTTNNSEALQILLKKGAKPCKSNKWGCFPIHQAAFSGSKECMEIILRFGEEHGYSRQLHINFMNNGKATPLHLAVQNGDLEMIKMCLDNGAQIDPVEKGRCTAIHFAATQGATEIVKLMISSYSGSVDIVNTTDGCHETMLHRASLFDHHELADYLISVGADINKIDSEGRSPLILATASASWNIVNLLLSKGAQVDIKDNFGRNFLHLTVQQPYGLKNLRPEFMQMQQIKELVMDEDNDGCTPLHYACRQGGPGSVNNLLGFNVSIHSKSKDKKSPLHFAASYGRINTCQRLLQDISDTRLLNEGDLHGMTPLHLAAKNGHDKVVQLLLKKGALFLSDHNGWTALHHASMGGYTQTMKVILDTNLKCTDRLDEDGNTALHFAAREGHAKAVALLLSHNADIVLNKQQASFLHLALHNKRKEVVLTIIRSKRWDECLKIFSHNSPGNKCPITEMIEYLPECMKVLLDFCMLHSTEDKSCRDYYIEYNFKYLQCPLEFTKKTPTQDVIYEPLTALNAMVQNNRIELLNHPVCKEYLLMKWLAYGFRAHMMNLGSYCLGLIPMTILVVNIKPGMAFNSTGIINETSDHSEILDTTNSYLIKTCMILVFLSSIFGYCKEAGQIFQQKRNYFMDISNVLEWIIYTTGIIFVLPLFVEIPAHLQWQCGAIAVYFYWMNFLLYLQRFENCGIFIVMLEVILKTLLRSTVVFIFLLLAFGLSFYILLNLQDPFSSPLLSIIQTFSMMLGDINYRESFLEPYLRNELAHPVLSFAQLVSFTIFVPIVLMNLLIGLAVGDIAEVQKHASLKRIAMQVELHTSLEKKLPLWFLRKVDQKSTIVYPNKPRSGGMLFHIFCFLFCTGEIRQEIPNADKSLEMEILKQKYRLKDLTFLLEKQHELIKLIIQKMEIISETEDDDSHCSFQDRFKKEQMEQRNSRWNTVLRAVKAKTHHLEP
Chain of Transient receptor potential cation channel subfamily M member 8 (Homo sapiens) (Q7Z2W7 whole entry, looked up): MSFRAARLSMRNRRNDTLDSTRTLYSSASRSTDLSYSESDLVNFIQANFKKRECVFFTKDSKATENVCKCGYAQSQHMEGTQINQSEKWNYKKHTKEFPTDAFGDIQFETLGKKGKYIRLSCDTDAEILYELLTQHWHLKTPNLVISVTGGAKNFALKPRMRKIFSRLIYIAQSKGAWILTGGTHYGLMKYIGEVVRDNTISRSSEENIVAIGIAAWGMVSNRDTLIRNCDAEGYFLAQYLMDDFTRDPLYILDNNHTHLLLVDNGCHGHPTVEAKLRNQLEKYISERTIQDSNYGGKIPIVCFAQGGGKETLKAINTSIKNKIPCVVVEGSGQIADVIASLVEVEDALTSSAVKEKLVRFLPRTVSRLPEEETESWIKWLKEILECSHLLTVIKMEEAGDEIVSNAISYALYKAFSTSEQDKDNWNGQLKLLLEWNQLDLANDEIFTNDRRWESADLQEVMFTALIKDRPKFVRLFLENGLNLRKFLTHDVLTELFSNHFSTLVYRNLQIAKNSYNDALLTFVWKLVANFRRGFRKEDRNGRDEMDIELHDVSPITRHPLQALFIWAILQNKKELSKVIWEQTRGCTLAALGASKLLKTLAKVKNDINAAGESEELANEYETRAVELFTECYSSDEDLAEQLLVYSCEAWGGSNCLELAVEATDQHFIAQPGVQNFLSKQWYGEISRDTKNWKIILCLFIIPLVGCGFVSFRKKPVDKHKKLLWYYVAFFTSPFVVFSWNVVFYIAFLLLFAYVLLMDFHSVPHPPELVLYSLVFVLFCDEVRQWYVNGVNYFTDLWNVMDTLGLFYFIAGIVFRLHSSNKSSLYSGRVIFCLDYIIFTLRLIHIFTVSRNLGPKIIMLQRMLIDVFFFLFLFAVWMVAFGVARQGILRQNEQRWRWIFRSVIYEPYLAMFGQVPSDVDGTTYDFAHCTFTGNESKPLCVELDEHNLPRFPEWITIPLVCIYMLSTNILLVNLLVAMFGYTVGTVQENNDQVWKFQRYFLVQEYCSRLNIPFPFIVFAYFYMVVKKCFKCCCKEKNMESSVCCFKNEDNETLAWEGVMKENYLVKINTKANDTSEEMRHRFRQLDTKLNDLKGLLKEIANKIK
Chain of Cytochrome P450 2D6 (P10635 whole entry): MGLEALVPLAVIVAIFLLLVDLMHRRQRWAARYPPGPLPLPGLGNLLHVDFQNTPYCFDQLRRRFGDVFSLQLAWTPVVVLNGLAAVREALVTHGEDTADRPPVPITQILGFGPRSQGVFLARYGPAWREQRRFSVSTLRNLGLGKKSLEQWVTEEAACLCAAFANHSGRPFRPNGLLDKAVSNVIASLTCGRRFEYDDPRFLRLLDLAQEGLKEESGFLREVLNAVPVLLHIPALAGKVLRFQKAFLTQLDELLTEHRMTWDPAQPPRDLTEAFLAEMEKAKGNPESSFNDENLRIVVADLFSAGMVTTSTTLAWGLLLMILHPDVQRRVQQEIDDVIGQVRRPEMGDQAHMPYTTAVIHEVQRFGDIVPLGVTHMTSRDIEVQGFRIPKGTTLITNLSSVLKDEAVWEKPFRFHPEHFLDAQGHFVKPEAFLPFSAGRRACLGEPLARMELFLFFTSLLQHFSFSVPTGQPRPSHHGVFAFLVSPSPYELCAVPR

- half-life [2]: 84 min
- Activity [3]: inactive
- AUC [5]: 4200 ng·h/mL
- remaining at 10 min [6]: 93%
- IC50 (Cytochrome P450 1A2): > 25 µM
- Cmax [7]: 421 ng/mL
- half-life [8]: 165 min
- Activity [9]: inactive
- IC50 (Cytochrome P450 3A4): > 25 µM
- bioavailability [10]: 51%
- IC50 (Cytochrome P450 2D6): > 25 µM
- bioavailability [11]: 83.3%
- half-life [12]: 204 min
- remaining at 10 min [13]: 36%
- IC50 [15]: 21 nM
- Cmax [16]: 1610 ng/mL
- Activity [18]: inactive
- Vd [19]: 2.7 L/kg
SMILES: CC(C)(O)c1ccccc1-c1ccc2[nH]c(/C=C/c3ccc(C(F)(F)F)cc3)nc2c1
- Activity (Rattus norvegicus [1]): 9.2 ng/mL
- inhibition (INH) [4]: Not Active
- Activity (Rattus norvegicus [14]): Active
- ED50 (Rattus norvegicus [17]): 0.18 mg/kg
- ED80 (Rattus norvegicus [17]): 0.48 mg/kg
